Series [1] addresses Purified 26S proteasome (Homo sapiens, UniProt P20618+P28074). Put plainly: Cleavage of Suc-LLVY-AMC by purified 26S proteasome. In kind it is biochemical.
For series [2], the system named is HEK-293T cells. As to the kind of experiment: Cell viability of HEK-293T cells. The note with it: concentration of 100 μM. It counts as cell-based. In outline:
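HEK-293T cells were tested alongside multiple myeloma lines after exposure to test peptoids. Viability was read as fluorescence (RFU).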

In series [3] the test system is HEK293-T cells. As to the kind of experiment: Anti-Ub Western blot of poly-ubiquitin conjugates in HEK293-T cells. In kind it is cell-based. The note with it: relative to vehicle-treated cells. For orientation: In western blotting, separated proteins are transferred to a membrane and probed.
In series [4] the target is T1, Rpn13 (Homo sapiens, UniProt Q16186). As to the kind of experiment: FP competition against fluorescently labeled 11 bound to Rpn13. The note with it: increasing amounts of competitor. In kind it is binding. In outline:
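Rpn13 pre-incubated with fluorescein-labelled test peptoid to form the complex, then challenged with increasing amounts of unlabelled competitor: either a covalent Rpn13 inhibitor reported to react at Cys88, or the unlabelled form of the same peptoid. Read-out is the change in fluorescence polarization.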

In series [5] the target is T1, Rpn13. The settings on record: assay not described; cited from earlier work.

Peptide text beside a SMILES is read from it. * marks the point of attachment. Cbz = O=C(OCc1ccccc1)*

T1 sequence (Q16186 whole entry): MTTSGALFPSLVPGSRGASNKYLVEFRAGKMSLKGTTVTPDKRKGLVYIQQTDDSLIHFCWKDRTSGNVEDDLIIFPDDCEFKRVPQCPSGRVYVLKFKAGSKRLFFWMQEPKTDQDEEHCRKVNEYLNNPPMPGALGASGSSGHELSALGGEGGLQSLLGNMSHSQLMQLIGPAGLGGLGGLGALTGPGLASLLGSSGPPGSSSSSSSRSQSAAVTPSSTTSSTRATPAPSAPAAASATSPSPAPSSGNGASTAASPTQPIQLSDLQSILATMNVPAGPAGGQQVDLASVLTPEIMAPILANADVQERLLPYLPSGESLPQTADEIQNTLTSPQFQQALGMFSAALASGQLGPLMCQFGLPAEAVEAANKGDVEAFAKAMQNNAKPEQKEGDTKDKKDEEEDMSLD

Regarding `CC(C)C[C@H](NC(=O)[C@H](Cc1ccccc1)NC(=O)c1cnccn1)B(O)O` [Bortezomib], the “effect on hydrolysis of the fluorogenic peptide (fluorescence)” value in series [1] is reported as “dose-sensitive decrease of fluorescence”.

As for `CC(C)C[C@@H](C=O)NC(=O)[C@H](CC(C)C)NC(=O)[C@H](CC(C)C)NC(=O)OCc1ccccc1` [MG-132] (Cbz-Leu-Leu-Leu-aldehyde), the “cell death of HEK-293T cells at 100 μM” value in series [2] is recorded as “no significant cell death”. In series [3], the “accumulation of ubiquitylated proteins” value is reported as “accumulation of ubiquitylated proteins does occur”.

In the case of `Cl.N[C@@H](Cc1ccccc1)C(=O)N1C/C(=C/c2ccc(Cl)c(Cl)c2)C(=O)/C(=C\c2ccc(Cl)c(Cl)c2)C1` [RA-190], the “competition of the fluorescently labeled 11-Rpn13 complex (FP signal)” value in series [4] is given as “insensitive”. In addition, the IC50 in series [5] is 100 nM.

Broadly, the IC50 is the concentration that gives 50% inhibition.
